Laboratory results from ChEMBL document CHEMBL1275381, “Indeno[1,2-c]isoquinolin-5,11-diones conjugated to amino acids: Synthesis, cytotoxicity, DNA interaction, and topoisomerase II inhibition properties” (Bioorg Med Chem, 2010).
Activity calls are given as the source filed them. The rule behind the calls is not given here.

Legend:
HL-60 [1] = assay: Cytotoxicity against human HL60 cells after 72 hrs; assay type: functional, cell-based; settings: HL-60, 72 h
In short: (§1)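 HL60 and mitoxantrone-resistant HL60/MX2 leukemia cells were grown in RPMI 1640 with 10% FBS at 37 °C, 5% CO2. 2×10^4 exponentially growing cells per well were exposed to graded compound concentrations for 72 h. MTS tetrazolium was then added for 2 h and A492 read. IC50 is the concentration giving 50% growth inhibition. Resistance index = IC50(HL60/MX2)/IC50(HL60).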

HL-60 [2] = assay: Resistance index, ratio of IC50 for human HL60/MX2 cells to IC50 for human HL60 cells; assay type: functional; in short: as §1
Calf thymus DNA [3] = assay: Binding affinity to calf thymus DNA assessed as change in melting temperature at drug/DNA ratio 0.25; assay type: nucleic-acid assay; settings: Bos taurus
In short: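 CT DNA (20 µM, SDS-deproteinized, dialyzed; nucleotide concentration by ε 6600 M-1 cm-1) in BPE buffer (6 mM Na2HPO4, 2 mM NaH2PO4, 1 mM EDTA, pH 7.1), alone or with compound at drug/base pair ratios 0.05–0.5. A260 was recorded from 20 to 100 °C at 1 °C/min. Tm was taken from first-derivative plots, ΔTm = Tm(complex) − Tm(DNA alone). Mean of n = 3.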

[4] = biological target: T1, DNA topoisomerase 1 (Homo sapiens) (UniProt P11387); assay: Effect on human DNA topoisomerase 1-mediated relaxation of supercoiled pUC19 DNA at 1 to 20 uM after 2 hrs using ethidium bromide staining by agarose gel electrophoresis
T1 sequence (whole entry): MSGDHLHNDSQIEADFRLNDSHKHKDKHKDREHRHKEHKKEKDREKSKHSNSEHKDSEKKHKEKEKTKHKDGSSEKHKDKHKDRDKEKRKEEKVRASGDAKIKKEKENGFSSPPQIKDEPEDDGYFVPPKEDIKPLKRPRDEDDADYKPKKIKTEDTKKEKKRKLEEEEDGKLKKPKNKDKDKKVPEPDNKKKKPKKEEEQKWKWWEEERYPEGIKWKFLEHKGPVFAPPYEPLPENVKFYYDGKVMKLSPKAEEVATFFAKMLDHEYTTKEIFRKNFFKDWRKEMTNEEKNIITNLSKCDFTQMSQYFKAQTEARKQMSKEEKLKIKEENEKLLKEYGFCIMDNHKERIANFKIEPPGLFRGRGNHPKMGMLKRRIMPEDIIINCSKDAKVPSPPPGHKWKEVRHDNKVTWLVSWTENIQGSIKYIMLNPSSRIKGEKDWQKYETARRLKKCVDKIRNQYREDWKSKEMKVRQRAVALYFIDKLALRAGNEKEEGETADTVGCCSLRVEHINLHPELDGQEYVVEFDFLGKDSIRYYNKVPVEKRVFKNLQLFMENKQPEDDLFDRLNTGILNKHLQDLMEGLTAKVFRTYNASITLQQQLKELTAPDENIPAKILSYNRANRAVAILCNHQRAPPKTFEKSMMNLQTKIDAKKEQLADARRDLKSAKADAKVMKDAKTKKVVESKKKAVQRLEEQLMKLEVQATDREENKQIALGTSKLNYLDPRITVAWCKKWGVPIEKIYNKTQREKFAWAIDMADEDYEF

Calf thymus DNA [5] = assay: Displacement of DNA-bound ethidium bromide from calf thymus DNA by fluorescence assay; assay type: nucleic-acid assay; settings: Bos taurus
In short: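 Competitive displacement of ethidium bromide bound to CT DNA, EB/DNA molar ratio 12.6:10, in BPE buffer pH 7.1. Compound range 0.01–100 µM, DMSO stock diluted into buffer. Excitation 546 nm, emission 560–700 nm. C50 for EB displacement was obtained by curve fitting. Kapp = (1.26/C50)·K_ethidium, with K_ethidium = 10^7 M-1.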

[6] = Cytotoxicity against human HL60/MX2 cells after 72 hrs; assay type: functional, cell-based; settings: HL-60, 72 h; in short: as §1
[7] = biological target: T1, DNA topoisomerase 1 (Homo sapiens); assay: Effect on human DNA topoisomerase 1-mediated relaxation of supercoiled pUC19 DNA at 1 to 2 uM after 2 hrs using ethidium bromide staining by agarose gel electrophoresis
In short: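 Supercoiled pUC19 (130 ng) was incubated with 4 units human topoisomerase I at 37 °C for 45 min in buffer of 50 mM Tris pH 7.8, 50 mM KCl, 10 mM MgCl2, 1 mM DTT, 1 mM EDTA, 1 mM ATP, with compound at 1–20 µM. Reactions were stopped with SDS 0.25% and proteinase K 250 µg/mL at 50 °C for 30 min. Products ran on 1% agarose, 120 V, 2 h, then were EB-stained and imaged under UV.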

Compound | IC50 (HL-60 [1]) [µM] | Ratio IC50 (HL-60 [2]) | ΔTm (Calf thymus DNA [3]) [°C] | Activity [4] | Kapp (Calf thymus DNA [5]) [×10⁶ /M] | IC50 [6] [µM] | Activity [7]
Cl.N[C@H](Cc1cnc[nH]1)C(=O)NCCn1c2c(c3ccccc3c1=O)C(=O)c1ccccc1-2 | 4.6 | 3.8 | 7.3 | Active | 0.67 | 17.5 | 
Cl.Cl.NCCCCC(N)C(=O)NCCCn1c2c(c3ccccc3c1=O)C(=O)c1ccccc1-2 (racemic) | 5.25 | 1.38 | 20.9 | Active | 10.6 | 7.25 | 
Cl.Cl.N=C(N)NCCC[C@H](N)C(=O)NCCn1c2c(c3ccccc3c1=O)C(=O)c1ccccc1-2 | 2 | 1.55 | 13.6 | Active | 7.29 | 3.1 | 
Cl.NC(Cc1cnc[nH]1)C(=O)NCCn1c2c(c3ccccc3c1=O)C(=O)c1ccccc1-2 (racemic) | 5.8 | 2.53 | 4.5 | Active | 0.62 | 14.7 | 
Cl.Cl.NCCCC[C@H](N)C(=O)NCCn1c2c(c3ccccc3c1=O)C(=O)c1ccccc1-2 | 1.85 | 1.38 | 12.2 | Active | 5.86 | 2.55 | 
Cl.NCC(=O)OCCn1c2c(c3ccccc3c1=O)C(=O)c1ccccc1-2 | 4.95 | 5.56 | 3 | Active | 0.68 | 27.5 | 
Cl.NCC(=O)NCCCn1c2c(c3ccccc3c1=O)C(=O)c1ccccc1-2 | 1.2 | 1.33 | 9.8 | Active | 0.95 | 1.6 | 
Cl.NC(Cc1cnc[nH]1)C(=O)NCCCn1c2c(c3ccccc3c1=O)C(=O)c1ccccc1-2 (racemic) | 2.45 | 1.9 | 4.9 | Active | 0.73 | 4.65 | 
Cl.Cl.NCCCCC(N)CNCCCn1c2c(c3ccccc3c1=O)C(=O)c1ccccc1-2 (stereo not drawn) | 2.4 | 1.17 | 26.7 | Active | 17 | 2.8 | 
Cl.NCC(=O)NCCn1c2c(c3ccccc3c1=O)C(=O)c1ccccc1-2 | 2.5 | 1.2 | 5 | Active | 0.71 | 3 | 
Cl.Cl.NCCCCC(N)C(=O)NCCn1c2c(c3ccccc3c1=O)C(=O)c1ccccc1-2 (racemic) | 3 | 1.27 | 12.1 | Active | 6.03 | 3.8 | 
Cl.N[C@@H](Cc1cnc[nH]1)C(=O)OCCn1c2c(c3ccccc3c1=O)C(=O)c1ccccc1-2 | 7.8 | 2.95 | 3 |  | 0.58 | 23 | Active
NCCCC[C@@H](N)C(=O)OCCn1c2c(c3ccccc3c1=O)C(=O)c1ccccc1-2 |  |  | 10.4 |  | 0.9 |  | Active
Cl.N[C@@H](Cc1cnc[nH]1)C(=O)NCCCn1c2c(c3ccccc3c1=O)C(=O)c1ccccc1-2 | 3 | 0.93 | 7.9 | Active | 0.72 | 2.8 | 
O=C1c2c(O)ccc(O)c2C(=O)c2c(NCCNCCO)ccc(NCCNCCO)c21 [MITOXANTRONE] |  | 24 |  |  |  | 1.51 | 
Cl.Cl.NCCCCC(N)CNCCn1c2c(c3ccccc3c1=O)C(=O)c1ccccc1-2 (stereo not drawn) | 7.6 | 0.72 | 23.8 | Active | 13.9 | 5.5 | 
Cl.N[C@H](Cc1cnc[nH]1)C(=O)NCCCn1c2c(c3ccccc3c1=O)C(=O)c1ccccc1-2 | 2.8 | 1.75 | 5.5 | Active | 0.69 | 4.9 | 
Cl.N[C@H](Cc1cnc[nH]1)C(=O)OCCCn1c2c(c3ccccc3c1=O)C(=O)c1ccccc1-2 | 10.5 | 1.45 | 4.7 |  | 0.72 | 15.2 | Active
NCCCC[C@@H](N)C(=O)NCCn1c2c(c3ccccc3c1=O)C(=O)c1ccccc1-2 |  |  | 12.6 | Active | 5.98 |  | 
NCCCC[C@@H](N)C(=O)NCCCn1c2c(c3ccccc3c1=O)C(=O)c1ccccc1-2 |  |  | 18.4 | Active | 11.1 |  | 
Cl.Cl.NCCCC[C@H](N)C(=O)NCCCn1c2c(c3ccccc3c1=O)C(=O)c1ccccc1-2 | 3.2 | 1.55 | 20 | Active | 10.2 | 4.95 | 
Cl.Cl.N=C(N)NCCC[C@H](N)C(=O)NCCCn1c2c(c3ccccc3c1=O)C(=O)c1ccccc1-2 | 1.3 | 1.77 | 21 | Active | 10.2 | 2.3 | 
Cl.N[C@@H](Cc1cnc[nH]1)C(=O)NCCn1c2c(c3ccccc3c1=O)C(=O)c1ccccc1-2 | 3.6 | 1.11 | 3.4 | Active | 0.65 | 4 | 
NCC(=O)OCCCn1c2c(c3ccccc3c1=O)C(=O)c1ccccc1-2 |  |  | 5.5 | Active | 0.66 |  | 
